# High-throughput results deposited in PubChem BioAssay by several laboratories.
# Sampled rows, rich in hits. Any-hit rate of the full collection: about 1.4%.
# FXIIa inh 1536 = human FXIIa protease inhibitors, primary screen, biochemical, 1536-well. purified FXIIa, Boc-QGR-AMC fluorogenic substrate, 2 h. inhibition, % at 5 µM. 220,000 compounds, 0.3% hits. AID 800, 2007; in the data active = inhibition above about 40%;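 note: 0% = enzyme with no compound and 100% = blank without enzyme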
# FXIa inh = human FXIa protease inhibitors, primary screen, biochemical, 1536-well; Coagulation factor XI (Homo sapiens), P03951; 220,000 compounds, 0.14% hits; purified FXIa, Boc-Glu-Ala-Arg-AMC fluorogenic substrate; inhibition, % at 5 µM;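 active = inhibition of at least 40%; inactive = inhibition below 40%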;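 note: fluorescence of freed AMC excited at 355 nm; 0% = enzyme without compound and 100% = no enzyme blank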
# hK5 inh = human KLK5 protease inhibitors, primary screen, biochemical, 1536-well | recombinant hK5, fluorogenic AMC substrate cleavage | 210,000 compounds, 0.59% hits | AID 873, 2007 | inhibition, % at 5 µM;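 active = inhibition of 40% or more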;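 note: 0% = enzyme controls without compound and 100% = no-enzyme blanks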
# Target sequence (Q9Y337 67-293 limits assumed): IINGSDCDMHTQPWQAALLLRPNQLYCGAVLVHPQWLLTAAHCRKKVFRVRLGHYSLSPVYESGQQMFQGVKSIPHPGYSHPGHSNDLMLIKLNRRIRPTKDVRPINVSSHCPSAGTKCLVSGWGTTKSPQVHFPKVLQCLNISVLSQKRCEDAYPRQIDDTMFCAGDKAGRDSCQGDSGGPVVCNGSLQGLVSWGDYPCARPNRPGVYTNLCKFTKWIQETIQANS
# Thrombin inh = human alpha-thrombin inhibitors, primary screen, counter-screen for coagulation protease inhibitor project, biochemical, 1536-well, fluorogenic AMC substrate; Prothrombin (Homo sapiens), P00734; Boc-VPR-AMC fluorogenic substrate cleavage; inhibition, % at 5 µM; 220,000 compounds, 0.26% hits;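 active = inhibition at or above 40%; inactive = inhibition below 40%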;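 note: 0% = enzyme with no compound and 100% = wells without enzyme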
#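 Material: Human alpha-thrombin protein | Buffer or medium: pH 7.5 Tris-saline with Tween 20 | Reagent: Boc-VPR-AMC substrate, 15 µM final | Schedule: Reaction at ambient temperature | Detection: AMC fluorescence at 355 nm excitation and 460 nm emission | Evaluation: Percent inhibition scaled between no-compound controls and no-enzyme blanks | Controls: no-compound enzyme wells and no-enzyme blanks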
# m-calpain inh = inhibitors of pig calpain II, primary screen, biochemical, fluorogenic peptide substrate, 1536-well; purified calpain II, 30 min; inhibition, % at 16 µM; 220,000 compounds, 0.37% hits; AID 1236, 2008;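 active = inhibition above about 50%, limit read from the data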
# * hit, by the source's call; . = no result shown.
SMILES,FXIIa inh 1536,FXIa inh,hK5 inh,Thrombin inh,m-calpain inh
CN(C)C(=O)O/N=C(\N)COc1ccc(C(C)(C)C)cc1,5,-8,-7,0,-3
Cc1ccccc1-n1c(C)nc2ccccc2c1=O,25,36,24,8,26
OC1(c2ccccc2F)CC2CCC(C1)N2CCN1CCOCC1 (centres undefined),-162,33,55*,23,8
CCCCC/C=C\C/C=C\C/C=C\C/C=C\CCCC(=O)Nc1ccc(O)cc1,.,.,.,.,63*
CN1CCN(c2ncnc(Cl)c2N)CC1,103*,30,33,1,6
C#CCOCOCC#CCN(CC)CC,15,8,-6,4,6
COc1nc(NC(C)C)nc(NC(C)C)n1,2,-3,-1,-1,14
Cn1c(O)c(C(=NCCc2c[nH]c3ccccc23)c2ccccc2)c(=O)n(C)c1=O,10,-2,-5,10,-6
CN1C(=O)NC(=O)/C(=C\C=C\c2ccccc2[N+](=O)[O-])C1=O,3,-3,-3,-5,-17
O=C1NC(=O)N(Cc2ccc(F)cc2)C(=O)/C1=C/c1cccs1,1,-6,-16,1,-2
CNC(=O)Oc1cccc2ccccc12,28,18,42*,22,3
O=C(c1ccccc1)c1cn(CC(=O)N2CCCc3ccccc32)c2ccccc12,14,5,-13,-8,56*
COc1cc2c(cc1/C=C/[N+](=O)[O-])OCO2,39,42*,40*,16,18
Cc1cc(N2CCCCC2)ccc1C=C1C(=O)N(C)C(=S)N(C)C1=O,28,23,-21,4,32
CN1C2c3ccccc3C3C4c5ccccc5C(C31)C(C2[N+](=O)[O-])N4C (centres undefined),8,1,-2,-4,11
O=C1NC(=S)N(C2CC2)C(=O)/C1=C/c1ccc2c(c1)CCN2CCCCl,43*,15,21,25,-21
CC1CCCN(CC(=O)N2CCCc3ccccc32)C1 (centres undefined),19,2,87*,28,24
Cc1cc(N2CCCC2)ccc1C=C(C#N)C#N,36,31,48*,-9,23
O=C1NC(=O)N(Cc2ccccc2Cl)C(=O)/C1=C/c1cccs1,39,29,50*,11,-8
CN1CCN(/N=C/c2c(O)n(Cc3ccc(F)cc3)c(=O)[nH]c2=O)CC1,5,-3,-1,-5,-15
CC(=O)Cc1c[nH]c2ccccc12,3,-1,1,0,-17
CC[C@]12C=CCN3CCC4(c5cc(Br)c(OC)cc5N(C)C4[C@@](O)(C(=O)OC)[C@@H]1OC(C)=O)C32 (some centres undefined),28,21,43*,28,19
COc1ccc(C(=O)CN2CCOCC2)cc1F,-7,6,7,-2,21
CSc1ccccc1C(=O)C1CCCN(Cc2ccncc2)C1 (centres undefined),7,-1,.,0,-4
Clc1ccc2c(N3CCNCC3)ccnc2c1,21,10,41*,23,13
SMILES,FXIIa inh 1536,FXIa inh,hK5 inh,Thrombin inh,m-calpain inh
CC1(CCl)CN1S(=O)(=O)c1ccccc1 (centres undefined),4,0,-1,0,-1
O=C(O)c1ccc(N=Cc2c(O)n(Cc3ccc(F)cc3)c(=O)[nH]c2=O)cc1,41*,31,30,32,19
Cc1nc2ccccc2n1C1CCN(Cc2nnnn2CCc2ccccc2)CC1,43*,-13,-2,-4,8
COC(=O)c1ccccc1-n1c(C)nc2ccccc2c1=O,17,3,82*,28,10
Cc1ccc(-n2nc(C)cc2NC(=O)COc2cc(C)cc3oc(=O)c4c(c23)CCC4)cc1,2,-7,0,-8,-61
CCN1C(=O)/C(=C/c2ccc3c(c2)CCN3CCCCl)C(=O)NC1=S,1,-1,-60,-1,-57
O=c1[nH]c(=O)n(Cc2ccco2)c(O)c1C=NCCCn1ccnc1,1,7,-16,-4,40
Cc1ccc2c(c1)C1CN(C)CCC1N2C(=O)c1cn(-c2ccccc2)nc1-c1ccccc1 (centres undefined),8,-6,-5,80*,2
